Compound activity (PubChem BioAssay)
The sample as a whole holds a higher share of hits than the screen did.
XBP1 UPR activ = activators of adaptive arm of unfolded protein response (XBP1); activation, % at 20 µM; CHO-XBP1 luciferase reporter, IRE1-XBP1 UPR activation, luminescence; percent of tunicamycin response, DMSO as zero; AID 463104; hit rate 0.33% among 330,000;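 active = versus positive control, 20 µM dose yields 30% or more activation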;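 also: 100% = tunicamycin at 10 µg/mL and 0% = DMSO only wells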
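Material: CHO-XBP1 cells stably carrying IRE1-XBP1-driven luciferase reporter | Medium: F12 with 10% serum | Compound dosing: 20 µM single concentration, DMSO 1% | Incubation: Overnight seeding at 37 °C, 6 h compound treatment at 37 °C | Detection: Steady-Glo luminescence read | Read-out basis: % activation of reporter signal versus tunicamycin and DMSO controls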
VLA-4 inh = inhibition in a human VLA-4 binding assay; P13612; VLA-4 expressing cells, ligand binding flow cytometry; inhibition, % (about 7 µM as worked out from the volumes in the protocol); hit rate 0.2% among 330,000; in the data active = inhibition above about 50%
CHOP inh = CHOP inhibition in unfolded protein response; CHO-K1 CHOP-promoter luciferase, tunicamycin-induced, 15-18 h; inhibition, % at 10 µM; hit rate 3.8% among 220,000;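 active = compounds that reduced the stress-induced luciferase reporter signal by more than about 70% of percent inhibition, limit read from the data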;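 also: 0% = tunicamycin plus vehicle and 100% = wells without tunicamycin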
B2AR ag = activates human beta-2 adrenergic receptor causing internalization. P07550. Am2.2-beta2AR cells, FAP receptor internalization, flow cytometry. response, % (concentration not given with the values). hit rate 0.43% among 340,000. AID 504454;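 active = response above a set limit, near 3 SD of response in nonfluorescent compounds, cut at about 42% in these data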
Target sequence (P07550 whole entry, looked up): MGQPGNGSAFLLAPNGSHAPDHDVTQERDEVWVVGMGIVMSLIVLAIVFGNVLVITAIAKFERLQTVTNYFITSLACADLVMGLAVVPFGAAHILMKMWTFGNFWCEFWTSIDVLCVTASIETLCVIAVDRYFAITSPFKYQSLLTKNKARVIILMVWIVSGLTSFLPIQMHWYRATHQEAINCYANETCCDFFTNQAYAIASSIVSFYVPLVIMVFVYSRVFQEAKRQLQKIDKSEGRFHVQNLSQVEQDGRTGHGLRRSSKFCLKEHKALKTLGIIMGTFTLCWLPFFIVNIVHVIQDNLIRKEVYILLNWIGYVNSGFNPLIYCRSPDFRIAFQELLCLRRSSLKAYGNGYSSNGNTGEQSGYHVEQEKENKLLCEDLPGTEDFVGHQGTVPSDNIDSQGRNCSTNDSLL
CHOP UPR activ = apoptotic UPR (CHOP) activation; hit rate 0.34% among 330,000; CHO-CHOP luciferase reporter, luminescence; percent of tunicamycin response over DMSO baseline; activation, % at 10 µM;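 active = at 10 µM dose, activation of 40% or more, normalized to positive control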;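 also: 100% = tunicamycin at 10 µg/mL and 0% = DMSO alone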
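Evaluation: % reporter activation, DMSO baseline versus tunicamycin full activation; System: CHO-CHOP luciferase reporter cell line; Input: 500 cells/well; Incubation: 6 h compound treatment, 37 °C; Measured by: Steady-Glo luciferase luminescence; Dosing: one dose, 10 µM in 0.5% DMSO; Buffer or medium: F12 medium, 10% FBS; Benchmarks: positive tunicamycin 10 µg/mL, negative DMSO alone.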
* marks the source's active call; other numbers are inactive results; i = inactive; / = no result given.

SMILES	XBP1 UPR activ	VLA-4 inh	CHOP inh	B2AR ag	CHOP UPR activ
CCOc1ccc(/C=N/Nc2nc(C)cs2)c(O)c1	1	7	/	-7	3
CCOc1ccc(N2CC(C(=O)Nc3ccccc3C(=O)NC3CC3)CC2=O)cc1 (centres undefined)	-3	-7	/	6	0
Cc1cc(Br)c(NC(=O)CSc2n[nH]c(N)n2)c(Br)c1	0	-20	/	-7	-2
COc1cc2ccccc2cc1C(=O)N(CCN(C)C)c1nc2c(C)cccc2s1	-5	5	/	9	0
Cc1cc(C)c(OCC(=O)Nc2ccccc2N2CCOCC2)c(C)c1	2	16	79*	37	0
Cc1ccc(CN(C)C(=O)c2c(C)nn(-c3ccccc3)c2C)cc1	3	12	/	-8	0
CNC(=O)[C@H]1O[C@@H](n2cnc3c(NCc4ccc(N)cc4)ncnc32)C(O)[C@H]1O (some centres undefined)	/	/	-28	/	/
COCCCNC(=O)c1cn(CC(C)C)c(=O)c2c1c1ccccc1n2C	2	3	15	-94	-1
Cc1ccc2nc(N3C(=O)C(O)=C(C(=O)c4ccco4)C3c3cccs3)sc2c1 (centres undefined)	3	-19	94*	19	3
O=C1c2cccc3cccc(c23)C(=O)N1c1ccc2ncccc2c1	0	-3	89*	70*	-2
CCOC(=O)c1cc2c(=O)n3ccccc3nc2n(Cc2ccco2)c1=NC(=O)c1ccc(OC)cc1	-3	-8	5	8	0
CC1CC(C)CN(c2ccc(-n3cnnn3)cc2[N+](=O)[O-])C1 (centres undefined)	0	-2	74*	-2	0
COc1cccc(Oc2cn[nH]c2-c2ccc(OC)cc2O)c1	2	-11	84*	1	0
COc1cc(O)ccc1C(=O)CCc1ccc(O)cc1	2	11	/	7	2
NC(=O)CC(NC(=O)Cc1ccc(Br)cc1)c1ccc(NCc2ccc(F)cc2)c([N+](=O)[O-])c1 (centres undefined)	-2	-5	93*	-3	1
CCSc1nnc(NC(=O)C2CCN(S(=O)(=O)c3c(C)c(C)cc(C)c3C)CC2)s1	-1	-14	78*	/	3
Cc1cc(NC(=O)C(C)SCC(=O)N(C)CC(=O)Nc2ccc(F)cc2)no1 (centres undefined)	-1	-3	/	-7	2
CC(C)CN(CC(C)C)c1nnc(NC(=O)Cn2c(=O)oc3ccccc32)s1	2	-5	79*	-6	0
O=[N+]([O-])c1cccc(-c2nnc(-c3ccc4c(c3)OCO4)o2)c1	2	-3	-28	-9	2
Fc1ccc(CCNC(=S)Nc2ccc(F)c(Cl)c2)cc1	-2	1	90*	-11	-1
CCN1CCN(C(=O)CN(C)S(=O)(=O)c2ccc(Cl)cc2)CC1	-1	37	8	-4	0
O=C(CN(c1ccc(Cl)c(C(F)(F)F)c1)S(=O)(=O)c1ccccc1)N/N=C/c1cccc2c1OCCO2	-2	1	73*	2	1
O=C(c1cc(-c2ccco2)nn1-c1cccc(Cl)c1)N1CCCCC1	-2	-7	71*	4	0
Nc1ncnc2c1ncn2[C@@H]1O[C@H](CO)[C@H](O)C1O (some centres undefined)	/	/	24	/	/
Cc1c(C(=O)NCc2cccnc2)oc2ccc(S(=O)(=O)N3CC(C)CC(C)C3)cc12 (centres undefined)	1	45	102*	14	-2
SMILES	XBP1 UPR activ	VLA-4 inh	CHOP inh	B2AR ag	CHOP UPR activ
CCN(CC)c1ccc(N=Cc2c(C)[nH]c3ccccc23)cc1	0	-19	97*	-1	3
COc1ccccc1NC(=O)C1=C(C)N(c2ccccc2)C(=S)NC1c1cccc(C(F)(F)F)c1 (centres undefined)	-2	-5	58	8	-2
Cc1nc2c3cc(F)ccc3n(Cc3ccccc3)c2s1	21	22	74*	6	-3
O=C(CSc1nnc(CNC(=O)c2c(F)cccc2F)o1)NCc1ccccc1Cl	-4	11	/	1	-1
O=C1C(Cl)=C(Nc2ccc3cn[nH]c3c2)C(=O)c2ccccc21	/	26	107*	104*	/
CC1Cc2ccccc2N1C(=O)C1CC(=O)N(c2ccccc2)C1 (centres undefined)	1	-8	/	-2	1
Cc1cc(CNC[C@H]2O[C@@H](n3cnc(C(N)=O)n3)[C@H](O)[C@@H]2O)c(C)n1-c1cccnc1	/	/	/	0	/
CCCCCCCC(=O)N/N=C/c1ccncc1	-1	5	1	-6	1
C[C@@H](N)C(=O)NC[C@H]1O[C@@H](n2cnc3c(N)ncnc32)[C@H](O)[C@@H]1O	0	/	/	-2	2
COc1ccc(/C=N/Nc2ccc([N+](=O)[O-])cc2S(=O)(=O)N2CCN(C)CC2)cc1	3	-9	71*	3	3
C=CCNc1nc(N)c(C(=C(C#N)C#N)c2ccc(Br)cc2)s1	-2	-22	81*	4	0
CC(NC(=O)C(=O)N/N=C/c1ccccc1)c1ccccc1 (centres undefined)	3	25	71*	3	2
Cc1[nH]c2ccccc2c1N=Nc1ccc(F)cc1	5	-5	90*	12	4
Cc1ccc(OCC(=O)Nc2cccc(-c3nnc(-c4ccccc4)o3)c2)c(C)c1	1	-17	14	13	3
Cc1nn(C)c(Nc2ccc(Br)cc2)c1Br	-1	-22	74*	1	0
Cc1c(C=Nc2ccc(S(=O)(=O)CCO)cc2)c(O)[nH]c(=O)c1C#N	1	-29	/	9	-1
Cc1cccc(OCC(=O)N/N=C\c2cn(C)c3ccccc23)c1	0	0	55	-7	1
Fc1ccc2[nH]c3c(N4CCc5ccccc5C4)ncnc3c2c1	0	8	73*	/	8
CCCCCc1cc(=O)oc2c(C(CCN3CCCCC3)c3ccc4c(c3)OCO4)c(OC)cc(OC)c12 (centres undefined)	3	3	88*	20	8
O=[N+]([O-])c1nn(-c2ccc3c(c2)OCCO3)n(O)c1=NC1CCCCC1	-1	19	87*	-7	4
O=C1NC(=O)C(=Cc2ccccc2)N1	/	/	/	1	/
COc1cccc(-c2ccc(C#N)c(OC(=O)c3ccc(Cl)cc3)n2)c1	-8	1	80*	-1	-1
O=C(COC(=O)c1c(Cl)ccc(Cl)c1Cl)NC(=O)NCc1ccccc1	-1	32	84*	-8	0
C=C1CC(COc2cc(=O)oc3ccccc23)(c2ccccc2)OC1=O (centres undefined)	/	/	/	72*	/
CCn1c(C)nnc1SCC(=O)NC1CCCC1	-1	10	/	21	2
CCOc1ccccc1Nc1nnc(SCC(=O)NC2CCS(=O)(=O)C2)s1 (centres undefined)	-1	7	/	-7	1
